Test results from ChEMBL document CHEMBL2424527, “Doxorubicin-antioxidant co-drugs” (Bioorg Med Chem Lett, 2013).
The source made the active and inactive calls. The calls are words filed in the database; no cut-off is given here.

What was measured:
H9c2 [1] = experiment: Cellular uptake in rat H9c2 cells at 5 umol/L after 24 hrs by spectrofluorimetry; type: ADME, cell-based; conditions: h9c2, 24 h, 5 µM
Procedure, shortened: (§1)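 Cells exposed 24 h to 5 μmol/L drug. Doxorubicin in whole-cell lysates read fluorimetrically at ex 475/em 553 nm, cell-free blank subtracted. Converted to nmol/mg cell protein via calibration curve. Duplicate measurements; means ± SD, n = 3.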

MCF7 [2] = experiment: Cytotoxicity against human MCF7 cells assessed as LDH release at 5 umol/L after 24 hrs; type: functional, cell-based
Procedure, shortened: (§2)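 Cells exposed 24 h to 5 μmol/L compound. Medium centrifuged 12,000 × g, 15 min; cells sonicated in 82.3 mmol/L triethanolamine phosphate-HCl pH 7.6. LDH read at 340 nm over 6 min in medium and lysate, in duplicate. Extracellular activity given as % of total; means ± SD, n = 4.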

MCF7 [3] = experiment: Cellular uptake in human MCF7 cells at 5 umol/L after 24 hrs by spectrofluorimetry; type: ADME, cell-based; conditions: mcf7, 24 h, 5 µM; procedure, shortened: as §1
MDA-MB-231 [4] = experiment: Cytotoxicity against human MDA-MB-231 cells assessed as LDH release at 5 umol/L after 24 hrs; type: functional, cell-based; procedure, shortened: as §2
MDA-MB-231 [5] = experiment: Cellular uptake in human MDA-MB-231 cells at 5 umol/L after 24 hrs by spectrofluorimetry; type: ADME, cell-based; conditions: mda-mb-231, 24 h, 5 µM; procedure, shortened: as §1
H9c2 [6] = experiment: Cytotoxicity against rat H9c2 cells assessed as LDH release at 5 umol/L after 24 hrs; type: cell-based; conditions: h9c2, 24 h, 5 µM; procedure, shortened: as §2
[7] = Cellular uptake in human MCF7 cell nucleus at 5 umol/L after 24 hrs by fluorimetric analysis; type: ADME, cell-based; conditions: mcf7, 24 h, 5 µM
Procedure, shortened: (§3)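 Cells incubated 24 h with 5 μmol/L drug. Doxorubicin measured fluorimetrically in nuclear or mitochondrial extracts, in duplicate. Means ± SD, n = 3.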

MCF7 [8] = experiment: Antioxidant activity in human MCF7 cells assessed as intracellular malonyldialdehyde level at 5 umol/L after 24 hrs by spectrofluorimetry; type: functional, cell-based
H9c2 [9] = experiment: Antioxidant activity in rat H9c2 cells assessed as intracellular malonyldialdehyde level at 5 umol/L after 24 hrs by spectrofluorimetry; type: functional, cell-based
[10] = Cellular uptake in human MDA-MB-231 cell nucleus at 5 umol/L after 24 hrs by fluorimetric analysis; type: ADME, cell-based; conditions: mda-mb-231, 24 h, 5 µM; procedure, shortened: as §3
MCF7 [11] = experiment: Drug efflux in human MCF7 cells at 1 to 100 umol/L incubated for 20 mins prior to compound wash out measured after 10 mins by spectrofluorimetry; type: ADME, cell-based; conditions: mcf7, 20 min
Procedure, shortened: (§4)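 Doxorubicin in whole-cell lysates measured fluorimetrically at ex 475/em 553 nm, blank subtracted, converted to nmol/mg cell protein by calibration curve. Kinetic values fitted to Michaelis-Menten equation to obtain Vmax and Km.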

H9c2 [12] = experiment: Antioxidant activity in rat H9c2 cells assessed as intramitochondrial ROS level at 5 umol/L after 24 hrs by DCFDA-AM staining-based spectrofluorimetry; type: functional, cell-based
Procedure, shortened: (§5)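 Mitochondria freshly isolated from cells grown 24 h with 5 μmol/L compound. DCFDA-AM loading and fluorescence read (ex 490/em 530 nm) as for whole cells, blank subtracted. Values expressed as nmol/mg mitochondrial protein. Measured in duplicate; means ± SD.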

MDA-MB-231 [13] = experiment: Antioxidant activity in human MDA-MB-231 cells assessed as intramitochondrial ROS level at 5 umol/L after 24 hrs by DCFDA-AM staining-based spectrofluorimetry; type: functional, cell-based; procedure, shortened: as §5
MDA-MB-231 [14] = experiment: Antioxidant activity in human MDA-MB-231 cells assessed as intracellular malonyldialdehyde level at 5 umol/L after 24 hrs by spectrofluorimetry; type: functional, cell-based
MDA-MB-231 [15] = experiment: Antioxidant activity in human MDA-MB-231 cells assessed as intracellular ROS level at 5 umol/L after 24 hrs by DCFDA-AM staining-based spectrofluorimetry; type: functional, cell-based
Procedure, shortened: (§6)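 Cells rinsed in PBS, loaded with 10 μmol/L DCFDA-AM for 10 min at 37°C, washed, resuspended in PBS. DCFH fluorescence read at ex 490/em 530 nm, cell-free blank subtracted, converted to nmol/mg cell protein by titration curve. Means ± SD; ANOVA with Tukey's test.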

MDA-MB-231 [16] = experiment: Drug efflux in human MDA-MB-231 cells at 1 to 100 umol/L incubated for 20 mins prior to compound wash out measured after 10 mins by spectrofluorimetry; type: ADME, cell-based; conditions: mda-mb-231, 20 min; procedure, shortened: as §4
MCF7 [17] = experiment: Antioxidant activity in human MCF7 cells assessed as intramitochondrial ROS level at 5 umol/L after 24 hrs by DCFDA-AM staining-based spectrofluorimetry; type: functional, cell-based; procedure, shortened: as §5
MCF7 [18] = experiment: Antioxidant activity in human MCF7 cells assessed as intracellular ROS level at 5 umol/L after 24 hrs by DCFDA-AM staining-based spectrofluorimetry; type: functional, cell-based; procedure, shortened: as §6
H9c2 [19] = experiment: Antioxidant activity in rat H9c2 cells assessed as intracellular ROS level at 5 umol/L after 24 hrs by DCFDA-AM staining-based spectrofluorimetry; type: functional, cell-based; procedure, shortened: as §6
Homo sapiens = species on record: Homo sapiens; experiment: Inhibition of human topoisomerase 2 using supercoiled pHOT1 as substrate at 1 to 50 umol/L by agarose gel electrophoresis
Procedure, shortened: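 Purified human topoisomerase II incubated with supercoiled pHOT1 plasmid and drug at 1, 5, 25, 50 μmol/L, using a commercial topoisomerase II drug screening kit. Etoposide at 5, 50, 100 μmol/L served as positive control.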

H9c2 [20] = experiment: Drug efflux in rat H9c2 cells at 1 to 100 umol/L incubated for 20 mins prior to compound wash out measured after 10 mins by spectrofluorimetry; type: ADME, cell-based; conditions: h9c2, 20 min; procedure, shortened: as §4
[21] = Cellular uptake in rat H9c2 cell nucleus at 5 umol/L after 24 hrs by fluorimetric analysis; type: ADME, cell-based; conditions: h9c2, 24 h, 5 µM; procedure, shortened: as §3
[22] = Cellular uptake in rat H9c2 cell mitochondria at 5 umol/L after 24 hrs by fluorimetric analysis; type: ADME; conditions: h9c2, 24 h, 5 µM; procedure, shortened: as §3
[23] = Cellular uptake in human MDA-MB-231 cell mitochondria at 5 umol/L after 24 hrs by fluorimetric analysis; type: ADME; conditions: mda-mb-231, 24 h, 5 µM; procedure, shortened: as §3
[24] = Cellular uptake in human MCF7 cell mitochondria at 5 umol/L after 24 hrs by fluorimetric analysis; type: ADME; conditions: mcf7, 24 h, 5 µM; procedure, shortened: as §3

Row | Drug uptake (H9c2 [1]) | Drug uptake (MCF7 [3]) | Drug uptake (MDA-MB-231 [5]) | Drug uptake [7] | Drug uptake [10] | Km (MCF7 [11]) [nmol/mg] | Vmax (MCF7 [11]) [nmol/min/mg] | Km (MDA-MB-231 [16]) [nmol/mg] | Vmax (MDA-MB-231 [16]) [nmol/min/mg] | SMILES | Activity (MCF7 [2]) | Activity (MDA-MB-231 [4]) | Activity (H9c2 [6]) | Activity (MCF7 [8]) | Activity (H9c2 [9]) | Activity (H9c2 [12]) | Activity (MDA-MB-231 [13]) | Activity (MDA-MB-231 [14]) | Activity (MDA-MB-231 [15]) | Activity (MCF7 [17]) | Activity (MCF7 [18]) | other results
1 | Active | Active | Active | – | – | – | – | – | – | COc1cccc2c1C(=O)c1c(O)c3c(c(O)c1C2=O)C[C@@](O)(C(=O)COC(=O)/C=C/c1ccc(O)c(O)c1)C[C@@H]3O[C@H]1C[C@H](N)[C@H](O)[C@H](C)O1.Cl | Active | inactive | Toxic | – | – | – | – | – | – | – | – | –
2 | Not Active | Active | Active | Active | Active | 1.88 | 18.9 | 1.35 | 33.11 | COc1cccc2c1C(=O)c1c(O)c3c(c(O)c1C2=O)C[C@@](O)(C(=O)CO)C[C@@H]3O[C@H]1C[C@H](N)[C@H](O)[C@H](C)O1 [DOXORUBICIN] | Active | Active | Toxic | Active | Active | Active | inactive | inactive | inactive | Active | Active | Activity (H9c2 [19]): Active; inhibition (Homo sapiens): Active; Km (H9c2 [20]): 1.96 nmol/mg; Vmax (H9c2 [20]): 11.89 nmol/min/mg
3 | Not Active | Active | Active | Active | Active | 1.83 | 11.1 | 1.25 | 16.53 | COc1cc(/C=C/C(=O)OCC(=O)[C@]2(O)Cc3c(O)c4c(c(O)c3[C@@H](O[C@H]3C[C@H](N)[C@H](O)[C@H](C)O3)C2)C(=O)c2c(OC)cccc2C4=O)ccc1O.Cl | Active | Active | Toxic | Active | Active | Active | inactive | inactive | inactive | Active | Active | Drug uptake [21]: Active; Drug uptake [22]: Active; Activity (H9c2 [19]): Active; inhibition (Homo sapiens): Active; Drug uptake [23]: Active; Km (H9c2 [20]): 2.01 nmol/mg; Vmax (H9c2 [20]): 11.7 nmol/min/mg; Drug uptake [24]: Active
